Results from ChEMBL document CHEMBL3297714, “Gigantol, a bibenzyl from Dendrobium draconis, inhibits the migratory behavior of non-small cell lung cancer cells” (J Nat Prod, 2014).
Calls of active or inactive are those of the source. No cut-off for these calls is given here.

What was measured:
[1] = system: NCI-H460; experiment: Cytotoxicity against human NCI-H460 cells assessed as cell viability at 50 uM for 24 hrs by MTT assay; assay type: functional; conditions: NCI-H460, 24 h, read-out: Activity
How it was run: (§1)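 MTT was given for 4 h at 37 °C, formazan was solubilized in DMSO and absorbance taken at 570. Viability is % of untreated control. IC50 came from four independent experiments. n = 4.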

[2] = molecular target: RAC-alpha serine/threonine-protein kinase (Homo sapiens) (UniProt P31749); experiment: Inhibition of Akt phosphorylation at Ser473 in human NCI-H460 cells at 0 to 20 uM for 24 hrs by Western blot analysis; assay type: cell-based
How it was run: (§2)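 H460 cells were seeded at 5 × 10^5/well, left overnight, then exposed to 0−20 μM for 24 h. Lysis used Tris-HCl pH 7.5 buffer with Triton X-100, vanadate, NaF, PMSF and protease inhibitors, 40 min on ice. 60 μg protein per lane was run on 10% SDS-PAGE and blotted to nitrocellulose. Primary antibody overnight at 4 °C, then HRP secondary. Chemiluminescence, densitometry, β-actin loading control.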

[3] = system: NCI-H460; experiment: Inhibition of human NCI-H460 cells migration at 20 uM after 24 hrs by wound healing assay; assay type: functional; conditions: NCI-H460, 24 h
How it was run: (§3)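 H460 cells were seeded at 2.5 × 10^5/well and grown to a monolayer, then scratched with a 1 mm tip and washed with PBS. They were kept in serum-free RPMI with 0−20 μM for 24 h, or ± 20 μM for 24, 48 and 72 h. The wound was photographed, and migration was calculated as the change in wound space divided by that of control. Mean ± SD, n = 4.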

[4] = system: NCI-H460; experiment: Inhibition of human NCI-H460 cells migration at 5 uM after 24 hrs by wound healing assay; assay type: functional; conditions: NCI-H460, 24 h; how it was run: as §3
[5] = system: NCI-H292; experiment: Inhibition of human NCI-H292 cells migration at 0 to 20 uM after 24 hrs by wound healing assay; assay type: functional, cell-based
How it was run: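 NCI-H292 cells in RPMI-1640 with 10% FBS were grown to a confluent monolayer and scratched with a 1 mm tip. They were incubated in serum-free RPMI with 0−20 μM for 24 h. The change in wound space was measured from photographs relative to untreated cells.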

[6] = system: NCI-H460; experiment: Inhibition of human NCI-H460 cells migration at 20 uM by wound healing assay; assay type: functional, cell-based; conditions: TDE = time-dependent effect; how it was run: as §3
[7] = system: NCI-H460; experiment: Cytotoxicity against human NCI-H460 cells assessed as cell viability at 0 to 20 uM for 12 to 72 hrs by MTT assay; assay type: functional, cell-based
How it was run: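 MTT was added for 4 h at 37 °C, formazan was dissolved in DMSO and read at 570. Viability is given as % of untreated cells. Mean ± SD, n = 4.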

[8] = system: NCI-H460; experiment: Cytotoxicity against human NCI-H460 cells assessed as cell viability at 100 uM for 24 hrs by MTT assay; assay type: functional; conditions: NCI-H460, 24 h, read-out: Activity; how it was run: as §1
[9] = molecular target: Focal adhesion kinase 1 (Homo sapiens) (UniProt Q05397); experiment: Inhibition of Fak phosphorylation at Tyr397 in human NCI-H460 cells at 0 to 20 uM for 24 hrs by Western blot analysis; assay type: cell-based; how it was run: as §2
[10] = system: NCI-H460; experiment: Cytotoxicity against human NCI-H460 cells assessed as cell viability for 24 hrs by MTT assay; assay type: functional, cell-based; conditions: NCI-H460, 24 h; how it was run: as §1
[11] = system: NCI-H460; experiment: Inhibition of human NCI-H460 cells invasion after 24 hrs by transwell assay; assay type: functional, cell-based
How it was run: (§4)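 Matrigel-coated Transwell inserts (8 μm pore) were seeded with H460 cells at 1.5 × 10^5/well in RPMI with 0.1% FBS plus compound (0−20 μM), with 10% FBS RPMI in the lower chamber, for 24 or 48 h. Cells that invaded the underside were stained with 10 μg/mL Hoechst 33342 for 30 min and counted per field by fluorescence microscopy. n = 4.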

[12] = system: NCI-H460; experiment: Inhibition of human NCI-H460 cells migration overexpressing Cav-1 at 20 uM after 24 hrs by wound healing assay; assay type: functional, cell-based
How it was run: (§5)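 H460 cells were stably transfected (Lipofectamine 2000) with Cav-1 expression, Cav-1 shRNA or control plasmid, selected with antibiotic for 30 days and pooled, then passaged twice without G418. Confluent monolayers were scratched with a 1 mm tip and treated with 20 μM for 24 h. Wound-space change was expressed relative to untreated cells. n = 4.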

[13] = system: NCI-H460; experiment: Cytotoxicity against human NCI-H460 cells assessed as cell viability at < 20 uM for 24 hrs by MTT assay; assay type: functional, cell-based; how it was run: as §1
[14] = system: NCI-H460; experiment: Decrease in Cdc42 expression in human NCI-H460 cells at 0 to 20 uM for 24 hrs by Western blot analysis; assay type: functional, cell-based; how it was run: as §2
[15] = system: HaCaT; experiment: Cytotoxicity against human HaCaT cells assessed as cell migration at 0 to 20 uM after 24 hrs by wound healing assay; assay type: cell-based
How it was run: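 HaCat keratinocytes grown in DMEM with 10% FBS, 2 mM L-glutamine and penicillin/streptomycin. A confluent monolayer was scratched with a 1 mm tip, washed with PBS, and kept in serum-free medium with compound (0−20 μM) for 24 h. The wound was photographed, and the change in wound space was expressed relative to untreated cells.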

[16] = system: NCI-H460; experiment: Induction of necrosis in human NCI-H460 cells at 50 to 100 uM for 24 hrs by Hoechst-[…]/PI staining based fluorescence microscopic analysis; assay type: functional, cell-based
How it was run: (§6)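 They were stained with 10 μg/mL Hoechst 33342 plus 5 μg/mL propidium iodide for 30 min. Apoptotic (Hoechst-condensed) and necrotic (PI-positive) cells were scored by fluorescence microscopy as % versus untreated control.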

[17] = system: NCI-H460; experiment: Inhibition of human NCI-H460 cells migration after 24 to 72 hrs by wound healing assay; assay type: functional, cell-based; how it was run: as §3
[18] = system: NCI-H460; experiment: Effect on unphosphorylated Akt level in human NCI-H460 cells at 0 to 20 uM for 24 hrs by Western blot analysis; assay type: functional, cell-based; how it was run: as §2
[19] = system: NCI-H460; experiment: Decrease in filopodia protrussions in human NCI-H460 cells at 10 to 20 uM for 24 hrs by phalloidin staining based fluorescence microscopic analysis; assay type: functional, cell-based
How it was run: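 H460 cells were seeded at 5 × 10^4/well and treated 24 h (0−20 μM). Cells were fixed in 4% paraformaldehyde, permeabilized with 0.1% Triton X-100 and blocked with 0.2% BSA, then stained with rhodamine-phalloidin (1:100, 15 min) or Hoechst 33342. Filopodia per cell were counted by fluorescence microscopy relative to untreated cells.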

[20] = system: NCI-H460; experiment: Inhibition of human NCI-H460 cells migration at 10 uM after 24 hrs by wound healing assay; assay type: functional; conditions: NCI-H460, 24 h; how it was run: as §3
[21] = system: NCI-H460; experiment: Effect on Fak expression in human NCI-H460 cells at 0 to 20 uM for 24 hrs by Western blot analysis; assay type: functional, cell-based; how it was run: as §2
[22] = system: NCI-H460; experiment: Inhibition of human NCI-H460 cells migration at 10 uM after 24 hrs by Boyden chamber assay relative to control; assay type: functional
How it was run: (§7)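 For the Boyden chamber, H460 cells at 5 × 10^4/well were placed on the upper side of an 8 μm Transwell filter in RPMI with 0.1% FBS plus compound (0−20 μM) for 24 h, with 10% FBS below. Non-migrated cells were swabbed off, and underside cells were stained with 10 μg/mL Hoechst 33342 for 30 min and counted per field. n = 4.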

[23] = system: NCI-H460; experiment: Inhibition of human NCI-H460 cells migration at 5 uM after 24 hrs by Boyden chamber assay relative to control; assay type: functional; how it was run: as §7
[24] = system: NCI-H460; experiment: Decrease in Cav-1 expression in human NCI-H460 cells at 0 to 20 uM for 24 hrs by Western blot analysis; assay type: functional, cell-based; how it was run: as §2
[25] = system: NCI-H460; experiment: Inhibition of human NCI-H460 cells invasion at 0 to 20 uM by transwell assay; assay type: functional, cell-based; conditions: TDE = time-dependent effect; how it was run: as §4
[26] = system: NCI-H460; experiment: Induction of apoptosis in human NCI-H460 cells at 50 to 100 uM for 24 hrs by Hoechst-[…]/PI staining based fluorescence microscopic analysis; assay type: functional, cell-based; how it was run: as §6
[27] = system: NCI-H460; experiment: Cytotoxicity against human NCI-H460 cells assessed as cell viability at 500 uM for 24 hrs by MTT assay; assay type: functional; conditions: NCI-H460, 24 h, read-out: Activity; how it was run: as §1
[28] = system: NCI-H460; experiment: Inhibition of human NCI-H460 cells migration transfected with Cav-1 shRNA at 20 uM after 24 hrs by wound healing assay; assay type: functional, cell-based; how it was run: as §5
[29] = system: NCI-H460; experiment: Inhibition of human NCI-H460 cells migration at 20 uM after 24 hrs by Boyden chamber assay relative to control; assay type: functional; how it was run: as §7

Sequence of Focal adhesion kinase 1 (Homo sapiens) (Q05397 2-1052 limits assumed): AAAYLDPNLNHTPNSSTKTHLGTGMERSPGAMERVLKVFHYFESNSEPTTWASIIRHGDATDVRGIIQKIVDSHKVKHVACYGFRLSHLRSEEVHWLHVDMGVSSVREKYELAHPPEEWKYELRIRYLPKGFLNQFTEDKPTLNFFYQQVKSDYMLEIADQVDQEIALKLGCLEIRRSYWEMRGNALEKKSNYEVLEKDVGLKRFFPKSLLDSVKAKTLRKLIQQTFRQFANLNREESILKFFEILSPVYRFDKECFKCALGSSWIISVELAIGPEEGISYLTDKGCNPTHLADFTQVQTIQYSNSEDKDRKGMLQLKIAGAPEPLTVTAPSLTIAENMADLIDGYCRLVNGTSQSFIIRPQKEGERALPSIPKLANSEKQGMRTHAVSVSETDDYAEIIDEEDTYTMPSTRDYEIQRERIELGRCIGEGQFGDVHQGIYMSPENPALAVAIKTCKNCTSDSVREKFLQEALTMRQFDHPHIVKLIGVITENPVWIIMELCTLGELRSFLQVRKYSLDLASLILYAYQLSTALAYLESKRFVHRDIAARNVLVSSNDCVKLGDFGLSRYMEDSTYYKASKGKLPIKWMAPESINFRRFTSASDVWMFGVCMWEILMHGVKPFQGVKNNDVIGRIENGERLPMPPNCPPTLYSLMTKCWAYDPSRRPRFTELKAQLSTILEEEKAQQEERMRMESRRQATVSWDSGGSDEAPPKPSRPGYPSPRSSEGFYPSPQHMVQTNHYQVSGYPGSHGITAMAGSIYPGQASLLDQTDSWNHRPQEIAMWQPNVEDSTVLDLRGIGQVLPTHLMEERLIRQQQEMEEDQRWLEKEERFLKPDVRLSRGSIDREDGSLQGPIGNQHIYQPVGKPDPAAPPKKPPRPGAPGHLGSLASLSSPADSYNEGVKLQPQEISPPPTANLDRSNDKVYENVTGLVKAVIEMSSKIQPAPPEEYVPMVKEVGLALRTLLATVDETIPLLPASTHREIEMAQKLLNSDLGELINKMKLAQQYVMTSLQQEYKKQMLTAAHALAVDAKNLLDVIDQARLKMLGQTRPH
Sequence of RAC-alpha serine/threonine-protein kinase (Homo sapiens) (P31749 whole entry): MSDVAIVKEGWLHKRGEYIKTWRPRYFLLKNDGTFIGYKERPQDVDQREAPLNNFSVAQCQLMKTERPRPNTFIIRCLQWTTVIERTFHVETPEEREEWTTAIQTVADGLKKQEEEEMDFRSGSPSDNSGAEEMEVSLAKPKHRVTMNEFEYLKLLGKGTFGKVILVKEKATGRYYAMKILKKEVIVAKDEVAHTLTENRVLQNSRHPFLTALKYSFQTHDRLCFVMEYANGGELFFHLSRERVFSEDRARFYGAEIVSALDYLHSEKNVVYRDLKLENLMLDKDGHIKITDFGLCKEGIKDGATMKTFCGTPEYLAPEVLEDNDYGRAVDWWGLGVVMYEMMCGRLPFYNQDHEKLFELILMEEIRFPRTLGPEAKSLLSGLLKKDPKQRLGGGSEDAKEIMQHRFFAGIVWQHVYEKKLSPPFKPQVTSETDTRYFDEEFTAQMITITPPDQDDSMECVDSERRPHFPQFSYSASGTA

`COc1cc(O)cc(CCc2ccc(O)c(OC)c2)c1` [GIGANTOL] was tested, and the viability at 50 µM [1] was 83%, the inhibition [2] was “Active” and the inhibition at 20 µM [3] was 70%. For the same molecule, the inhibition at 5 µM [4] was 30%, the inhibition [5] was “Active” and the inhibition [6] was “tde”. For the same molecule, the Activity [7] was “inactive”, the viability at 100 µM [8] was 80% and the Activity [9] was “inactive”. The IC50 [10] was 248 µM, the inhibition [11] was “Dose-dependent effect” and the inhibition [12] was “Active”. The Activity [13] was “inactive”, the inhibition [14] was “Active” and the Activity [15] was “Non-toxic”. For the same molecule, the Activity [16] was “inactive”, the inhibition [17] was “Dose-dependent effect” and the Activity [18] was “inactive”. For the same molecule, the inhibition [19] was “Active”, the inhibition at 10 µM [20] was 50% and the Activity [21] was “inactive”. For the same molecule, the “fold change (FC)” value [22] was 0.4, the “fold change (FC)” value [23] was 0.7 and the inhibition [24] was “Active”. For the same molecule, the inhibition [25] was “tde”, the Activity [26] was “Active” and the viability at 500 µM [27] was 20%. The inhibition [28] was “Active” and the “fold change (FC)” value [29] was 0.3.
